In ChEMBL document CHEMBL1152213, “Design, synthesis and antiviral efficacy of a series of potent chloropyridyl ester-derived SARS-CoV 3CLpro inhibitors” (Bioorg Med Chem Lett, 2008):
The source made the active and inactive calls. No cut-off for these calls is given here.

System: SARS-CoV
Test: Antiviral activity against SARS-CoV Urbani in african green monkey Vero E6 cells assessed as cell viability after 48 hrs
Type: functional, organism-based
Conditions: Severe acute respiratory syndrome-related coronavirus

Structure (SMILES)	IC50 [nM]
O=C(On1nnc2ccccc21)c1ccc2[nH]ccc2c1	200
CC(=O)n1ccc2cc(C(=O)Oc3cncc(Cl)c3)ccc21	400
CC(C)(C)OC(=O)N[C@@H]1C(=O)N2[C@@H]1SC(C)(C)[C@@H]2C(=O)Oc1cncc(Cl)c1	> 100000
CC(=O)N1Cc2ccccc2C[C@H]1C(=O)Oc1cncc(Cl)c1	140
Cc1ccc(S(=O)(=O)n2ccc3cc(C(=O)Oc4cncc(Cl)c4)ccc32)cc1	370
O=C(Oc1cncc(Cl)c1)c1cccc2cc[nH]c12	80
O=C(Oc1cncc(Cl)c1)c1ccc2c(ccn2S(=O)(=O)c2cccc([N+](=O)[O-])c2)c1	89
CC(=O)n1ccc2c(C(=O)Oc3cncc(Cl)c3)cccc21	1080
O=C(Oc1cncc(Cl)c1)c1ccc2[nH]ccc2c1	310
O=C(Oc1cncc(Cl)c1)c1ccc2cc[nH]c2c1	230

Target: Replicase polyprotein 1a (Severe acute respiratory syndrome-related coronavirus) (UniProt P0C6U8)
Test: Inhibition of SARS 3Clpro measured by rate of reaction
Conditions: not given
Summary of the method: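 Full-length authentic enzyme at 100 nM in 50 mM HEPES pH 7.5 with 1 mM DTT and 0.01 mg/mL BSA. IC50 taken from reaction rates across increasing inhibitor concentrations.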

Structure (SMILES)	Activity
CC(=O)n1ccc2cc(C(=O)Oc3cncc(Cl)c3)ccc21	inactive
CC(=O)n1ccc2c(C(=O)Oc3cncc(Cl)c3)cccc21	inactive
